From ChEMBL document CHEMBL4007450, “Development of 1,2,4-Oxadiazoles as Potent and Selective Inhibitors of the Human Deacetylase Sirtuin 2: Structure-Activity Relationship, X-ray Crystal Structure, and Anticancer Activity” (J Med Chem, 2017) come the findings set out here.

Calls of active or inactive are those of the source. No cut-off for these calls is given here.

The test system of assay [1] is U-937. The assay can be described thus: Cell cycle arrest in human U937 cells assessed as accumulation at G2/M phase at 25 uM after 48 hrs by propidium iodide staining-based FACS analysis. It counts as functional.
Assay [2] deals with NAD-dependent protein deacylase sirtuin-5, mitochondrial (Homo sapiens) (UniProt Q9NXA8). The assay can be described thus: Inhibition of human SIRT5 (34 to 302 residues) deacetylase activity expressed in Escherichia coli using Prx1 peptide as substrate up to 100 uM after 45 mins in presence of NAD+ by pNCA/GDH-based microplate spectrophotometric analysis.
Assay [3] deals with T1, NAD-dependent protein deacetylase sirtuin-1 (Homo sapiens) (UniProt Q96EB6).
T1 sequence (whole entry): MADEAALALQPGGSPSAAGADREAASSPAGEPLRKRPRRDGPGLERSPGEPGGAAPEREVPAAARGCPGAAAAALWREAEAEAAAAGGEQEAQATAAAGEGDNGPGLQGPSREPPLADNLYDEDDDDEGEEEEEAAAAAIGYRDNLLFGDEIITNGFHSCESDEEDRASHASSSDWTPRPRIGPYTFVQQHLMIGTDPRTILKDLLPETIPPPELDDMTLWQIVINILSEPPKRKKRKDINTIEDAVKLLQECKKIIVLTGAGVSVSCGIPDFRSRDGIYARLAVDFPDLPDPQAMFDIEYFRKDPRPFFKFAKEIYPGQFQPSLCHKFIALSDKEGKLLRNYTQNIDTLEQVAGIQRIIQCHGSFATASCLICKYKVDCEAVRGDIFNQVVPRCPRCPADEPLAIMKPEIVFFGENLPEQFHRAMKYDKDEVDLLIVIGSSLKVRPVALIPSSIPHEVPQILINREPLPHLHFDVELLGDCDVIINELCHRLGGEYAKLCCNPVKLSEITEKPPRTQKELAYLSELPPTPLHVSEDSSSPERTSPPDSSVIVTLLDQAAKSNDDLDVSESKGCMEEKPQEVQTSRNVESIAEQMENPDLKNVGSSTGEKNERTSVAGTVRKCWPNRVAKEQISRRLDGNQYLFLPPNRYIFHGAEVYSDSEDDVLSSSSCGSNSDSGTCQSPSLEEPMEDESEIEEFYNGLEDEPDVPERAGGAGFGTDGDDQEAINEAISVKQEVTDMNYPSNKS
The assay can be described thus: Inhibition of human full length SIRT1 activity expressed in Escherichia coli using p53 peptide as substrate up to 100 uM after 45 mins in presence of NAD+ by pNCA/GDH-based microplate spectrophotometric analysis. In a few lines:
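Full-length Sirt1 at 2 µM with p53 peptide RHKacKLMFK as substrate. Activity was measured in the same coupled pNCA/GDH mix as for Sirt2 (α-ketoglutarate, NADPH, Na-phosphate pH 7.8, 3% DMSO), following NADPH oxidation at 340 nm at 20 °C for 45 min. Compounds were tested up to 100 µM.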

Assay [4] concerns the target T2, NAD-dependent protein deacetylase sirtuin-2 (Homo sapiens, UniProt Q8IXJ6).
T2 sequence (Q8IXJ6 whole entry): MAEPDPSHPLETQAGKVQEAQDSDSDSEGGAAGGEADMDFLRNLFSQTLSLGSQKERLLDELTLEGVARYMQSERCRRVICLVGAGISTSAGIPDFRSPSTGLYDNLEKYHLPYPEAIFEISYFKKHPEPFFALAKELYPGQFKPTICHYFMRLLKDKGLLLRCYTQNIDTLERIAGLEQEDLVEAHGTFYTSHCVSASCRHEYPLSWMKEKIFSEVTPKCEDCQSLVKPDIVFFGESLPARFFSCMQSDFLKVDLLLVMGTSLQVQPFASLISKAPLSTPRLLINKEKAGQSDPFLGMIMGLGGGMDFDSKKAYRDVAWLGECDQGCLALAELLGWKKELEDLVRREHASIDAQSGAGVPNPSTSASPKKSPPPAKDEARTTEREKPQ

The target in assay [5] is T3, NAD-dependent protein deacetylase sirtuin-3, mitochondrial (Homo sapiens) (UniProt Q9NTG7).
T3 sequence (whole entry): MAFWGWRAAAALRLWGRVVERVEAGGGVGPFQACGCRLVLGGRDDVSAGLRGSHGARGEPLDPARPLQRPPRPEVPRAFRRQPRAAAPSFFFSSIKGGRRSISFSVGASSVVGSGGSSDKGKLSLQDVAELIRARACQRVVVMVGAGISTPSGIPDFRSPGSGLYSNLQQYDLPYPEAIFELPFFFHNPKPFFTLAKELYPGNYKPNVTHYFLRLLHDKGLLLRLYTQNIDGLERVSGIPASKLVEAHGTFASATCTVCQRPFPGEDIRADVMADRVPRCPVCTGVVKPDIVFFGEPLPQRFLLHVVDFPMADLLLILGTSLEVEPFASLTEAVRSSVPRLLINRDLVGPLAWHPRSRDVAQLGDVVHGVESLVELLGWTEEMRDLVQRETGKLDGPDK
The assay can be described thus: Inhibition of human SIRT3 (114 to 380 residues) activity expressed in Escherichia coli using AceCS2 peptide as substrate up to 100 uM after 45 mins in presence of NAD+ by pNCA/GDH-based microplate spectrophotometric analysis. A digest of the protocol:
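Same pNCA/GDH-coupled 340 nm NADPH read-out as the Sirt2 assay, using 20 mM Na-phosphate pH 7.8 with 3% DMSO at 20 °C for 45 min. Sirt3 (114-380) was used at 5 µM with AceCS2 peptide TRSGacKVMR as substrate. Inhibitors were tested up to 100 µM.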

Assay [6] has as its target NAD-dependent protein deacylase sirtuin-5, mitochondrial (Homo sapiens) (UniProt Q9NXA8). The assay can be described thus: Inhibition of human SIRT5 (34 to 302 residues) desuccinylase activity expressed in Escherichia coli using peptide as substrate up to 100 uM after 45 mins in presence of NAD+ by pNCA/GDH-based microplate spectrophotometric analysis.
The subject of assay [7] is U-937. The assay can be described thus: Effect on cell cycle arrest in human U937 cells at 25 uM after 48 hrs by propidium iodide staining-based FACS analysis. It counts as functional. For orientation: In flow cytometry, cells or beads pass a laser one at a time.
Assay [8] concerns the target NAD-dependent protein deacylase sirtuin-5, mitochondrial (Homo sapiens) (UniProt Q9NXA8). The assay can be described thus: Inhibition of human SIRT5 (34 to 302 residues) deacetylase activity expressed in Escherichia coli using Prx1 peptide as substrate at 100 uM after 45 mins in presence of NAD+ by pNCA/GDH-based microplate spectrophotometric analysis.
The target in assay [9] is T4, NAD-dependent protein deacetylase sirtuin-2 (Homo sapiens) (UniProt Q8IXJ6).
T4 sequence (whole entry): T2 sequence (Q8IXJ6 whole entry)
The conditions noted are these: 5 to 25 uM.

For assay [10], the target named is NAD-dependent protein deacylase sirtuin-5, mitochondrial (Homo sapiens) (UniProt Q9NXA8). The assay can be described thus: Inhibition of human SIRT5 (34 to 302 residues) desuccinylase activity expressed in Escherichia coli using CPS1 peptide as substrate at 100 uM after 45 mins in presence of NAD+ by pNCA/GDH-based microplate spectrophotometric analysis.
Assay [11] has as its target T4, NAD-dependent protein deacetylase sirtuin-2 (Homo sapiens). As to conditions: 5 to 25 uM. The source holds these as a separate data set.
The target in assay [12] is T1, NAD-dependent protein deacetylase sirtuin-1 (Homo sapiens). As to conditions: 100 uM.
Assay [13] concerns HL-60. The assay can be described thus: Induction of apoptosis in human HL60 cells assessed as pre-G1 accumulation at 50 uM after 48 hrs by propidium iodide staining-based FACS analysis. It counts as functional. A digest of the protocol:
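Leukemia cells (U937, NB4, HL-60, K562) were grown in RPMI-1640 with 10% FBS, 2 mM L-glutamine and antibiotics, then treated for 48 h at 5, 10, 25 and 50 μM. 2.5×10^5 cells were stained 30 min in the dark in hypotonic PI buffer (0.1% Triton X-100, 0.1% citrate, 50 µg/mL PI, RNase A). Apoptosis was scored as pre-G1 content by flow cytometry. Duplicates, mean ± SD.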

Sequence of NAD-dependent protein deacylase sirtuin-5, mitochondrial (Homo sapiens) (Q9NXA8 37-310 limits assumed): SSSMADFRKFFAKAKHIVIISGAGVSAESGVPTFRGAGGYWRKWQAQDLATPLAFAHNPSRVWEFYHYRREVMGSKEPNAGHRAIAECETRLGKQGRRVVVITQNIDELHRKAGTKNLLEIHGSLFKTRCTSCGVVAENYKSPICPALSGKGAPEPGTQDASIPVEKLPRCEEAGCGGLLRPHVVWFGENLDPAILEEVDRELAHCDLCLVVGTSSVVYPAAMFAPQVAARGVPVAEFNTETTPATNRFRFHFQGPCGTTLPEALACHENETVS

Turning to `Clc1ccccc1-c1noc(CCCBr)n1`, the result in assay [1] was Active.

Regarding `BrCCCc1nc(-c2ccccc2Br)no1`, the outcome in assay [1] was Active.

Regarding `ClCCCc1nc(-c2ccc(Br)cc2)no1`, the inhibition result in [2], in [3], in assay [5] and in assay [6] was “inactive” throughout. Besides, half-maximal inhibition in [4] (IC50) was put at 3.6 µM. For the same molecule, the outcome in [7] was inactive.

Take `N#C/C(=C\c1ccc(-c2cc(Cl)ccc2Cl)o1)C(=O)Nc1cccc2ncccc12`: the inhibition result in [8], in [10] and in assay [12] was “Active” in each case. The inhibition entry in assay [9] and in assay [11] was “inactive” in each case. In [13], the Activity is on record as 6%.

As a reminder, the IC50 is the concentration at which inhibition is half-maximal. A high value points to a need for much substance.
